Laboratory results: ChEMBL document CHEMBL3272063, “Potential antitumor agents. 13. 4-Methyl-5-amino-1-formylisoquinoline thiosemicarbazone” (J Med Chem, 1976)
Activity calls are given as the source filed them. The rule behind the calls is not given here.

Key:
[1] = Antitumor activity against mouse S180A cells allografted in CD-1 mouse assessed as average survival at maximum effective dose administered qd for 6 days (reference value: 12.6 +/- 0.6 days); type: functional
[2] = Antitumor activity against mouse S180A cells allografted in CD-1 mouse assessed as average survival at maximum effective dose administered qd for 6 days relative to control; type: functional
[3] = Antitumor activity against mouse S180A cells allografted in CD-1 mouse assessed as dose required for maximum increase in mouse survival administered qd for 6 days; type: functional
Mus musculus = assay: Toxicity in CD-1 mouse allografted with mouse S180A cells assessed as change in body weight at maximum effective dose administered qd for 6 days (reference value: 18.2%); type: organism-based; settings: 144 h
Rattus norvegicus [4] = species: Rattus norvegicus; assay: Inhibition of ribonucleoside-diphosphate reductase in rat hepatoma cells relative to 4-(m-amino)phenyl-2-formylpyridine thiosemicarbazone; type: cell-based
Rattus norvegicus [5] = species: Rattus norvegicus; assay: Inhibition of ribonucleoside-diphosphate reductase in rat hepatoma cells relative to 5-hydroxy-2-formylpyridine thiosemicarbazone; type: cell-based
S180A = assay: Antitumor activity against mouse S180A cells allografted in CD-1 mouse assessed as increase in mouse survival administered qd for 6 days; type: functional, cell-based
How it was run: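 Adult female CD-1 mice given Sarcoma 180 ascites cells taken from a donor mouse carrying a 7-day tumor. Drug dosed once daily for six consecutive days, starting 24 h after implantation, across 5-100 mg/kg/day. Read-out is average survival time, with mice alive at 50 days counted as 50-day survivors. %T/C = treated/control × 100. Value reported at the maximum effective daily dose.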

| Structure (SMILES) | Survival [1] [days] | T/C [2] [%] | Activity [3] [mg/kg] | Activity (Mus musculus) [%] | fold change (FC) (Rattus norvegicus [4]) | fold change (FC) (Rattus norvegicus [5]) | Activity (S180A) |
| --- | --- | --- | --- | --- | --- | --- | --- |
| NC(=S)N/N=C/c1nccc2c(N)cccc12 | 37.3 | 296 | 40 | -8.5 | – | – | – |
| Cc1cnc(/C=N/NC(N)=S)c2cccc(N)c12 | 38.2 | 303 | 10 | -4.8 | 2 | 60 | – |
| N/C(S)=N/N=C/c1ccc(O)cn1 | 30.4 | 241 | 60 | -3.3 | – | – | – |
| NC(=S)N/N=C/c1nccc2ccccc12 | 39.2 | 311 | 40 | -5.1 | – | – | – |
| Cc1cnc(/C=N/NC(N)=S)c2cccc([N+](=O)[O-])c12 | – | – | – | – | – | – | inactive |
